Source: ChEMBL document CHEMBL4261516, “Design, synthesis and pharmacological evaluation of new 2-oxo-quinoline derivatives containing α-aminophosphonates as potential antitumor agents” (Medchemcomm, 2017)
Active and inactive are the calls of the source. The rule behind the calls is not given here.

Tests used:
HepG2 [1] = assay: Cell cycle arrest in human HepG2 cells assessed as accumulation at G2 phase at 8 uM after 48 hrs by propidium iodide staining-based flow cytometric method (reference value: 19.04%); format: functional
HepG2 [2] = assay: Cell cycle arrest in human HepG2 cells assessed as accumulation at G2 phase at 10 uM after 48 hrs by propidium iodide staining-based flow cytometric method (reference value: 19.04%); format: functional
HepG2 [3] = assay: Cell cycle arrest in human HepG2 cells assessed as accumulation at G1 phase at 12 uM after 48 hrs by propidium iodide staining-based flow cytometric method (reference value: 50.47%); format: functional
HepG2 [4] = assay: Downregulation of cyclin B1 expression in human HepG2 cells after 48 hrs by Western blot method; format: functional, cell-based
HepG2 [5] = assay: Upregulation of p21 expression in human HepG2 cells after 48 hrs by Western blot method; format: functional, cell-based
HepG2 [6] = assay: Upregulation of p27 expression in human HepG2 cells after 48 hrs by Western blot method; format: functional, cell-based
HepG2 [7] = assay: Induction of morphological changes in human HepG2 cells at 10 uM after 12 hrs by Hoechst 33258 staining-based fluorescent microscopic method; format: functional, cell-based
Outline: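 Cells were treated on cover slips, fixed in 4% paraformaldehyde for 10 min and washed with PBS. They were stained with Hoechst 33258 for 5 min, washed again, and nuclei were examined by fluorescence microscopy (excitation 350 nm, emission 460 nm).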

HepG2 [8] = assay: Induction of apoptosis in human HepG2 cells assessed as membrane blebbing at 10 uM after 24 hrs by acridine orange/ethidium bromide staining-based fluorescent microscopic method; format: functional, cell-based
Outline: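 Cells were plated at 5×10^4 cells/mL on sterile cover slips. Medium was replaced with fresh medium containing 10% FBS plus compound. After treatment, cover slips were inverted onto slides with acridine orange/ethidium bromide stain and viewed by fluorescence microscopy.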

HepG2 [9] = assay: Induction of apoptosis in human HepG2 cells assessed as viable cells at 8 uM after 24 hrs by annexin V/[…] staining-based fluorescent microscopic method (reference value: 91.31%); format: functional; settings: HepG2, 24 h, read-out: Activity
HepG2 [10] = assay: Induction of apoptosis in human HepG2 cells assessed as early apoptotic cells at 10 uM after 24 hrs by annexin V/[…] staining-based fluorescent microscopic method (reference value: 6.50%); format: functional
HepG2 [11] = assay: Induction of apoptosis in human HepG2 cells assessed as necrotic cells at 10 uM after 24 hrs by annexin V/[…] staining-based fluorescent microscopic method (reference value: 0.28%); format: functional
HepG2 [12] = assay: Induction of apoptosis in human HepG2 cells assessed as upregulation of Bax levels at 8 to 12 uM after 24 hrs by Western blot method; format: functional, cell-based
Outline: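 Treated HepG2 cells were lysed on ice in 1% SDS/Tris-HCl pH 7.5 buffer with EDTA, NaCl, PMSF, leupeptin and trypsin inhibitor, then cleared at 12,000 × g for 5 min. Protein was quantified by BCA, and 40–50 µg was run on 12% SDS-PAGE and blotted to PVDF. Membranes were blocked with 5% milk, incubated with primary antibody overnight at 4 °C and HRP secondary for 1 h. Detection by chemiluminescence with densitometry.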

Q: For `CCOP(=O)(Cc1ccc(/N=C/c2cc3cc(C)ccc3[nH]c2=O)cc1)OCC`, which Activity (HepG2 [1]) is on record?
A: The Activity was 34.68%.

Q: What about the Activity (HepG2 [2]) of the same compound?
A: Its Activity is 36.92%.

Q: What about the Activity (HepG2 [3]) of the same compound?
A: Its Activity is 25.75%.

Q: What about the Activity (HepG2 [4]) of the same compound?
A: The Activity was “Dose-dependent effect”.

Q: What about the Activity (HepG2 [5]) of the same compound?
A: The Activity was “Dose-dependent effect”.

Q: What about the Activity (HepG2 [6]) of the same compound?
A: The Activity was “Dose-dependent effect”.

Q: What about the Activity (HepG2 [7]) of the same compound?
A: The Activity was “Active”.

Q: What about the Activity (HepG2 [8]) of the same compound?
A: Its Activity is “Active”.

Q: And the viability at 8 µM (HepG2 [9])?
A: Its viability at 8 µM is 62.5%.

Q: And the Activity (HepG2 [10])?
A: The Activity was 34.38%.

Q: And the Activity (HepG2 [11])?
A: The Activity was 0.12%.

Q: And the Activity (HepG2 [12])?
A: The Activity was “Active”.
